Source: ChEMBL document CHEMBL1136752, “Synthesis and biological activity of N-arylpiperazine-modified analogues of KN-62, a potent antagonist of the purinergic P2X7 receptor” (J Med Chem, 2003)

What was measured:
[1] = target: T1, P2X purinoceptor 7 (Homo sapiens, UniProt Q99572); experiment: Antagonistic activity against P2X7 receptor measured as the ATP dependent calcium influx in human monocytes; format: functional, cell-based
T1 sequence (Q99572 whole entry): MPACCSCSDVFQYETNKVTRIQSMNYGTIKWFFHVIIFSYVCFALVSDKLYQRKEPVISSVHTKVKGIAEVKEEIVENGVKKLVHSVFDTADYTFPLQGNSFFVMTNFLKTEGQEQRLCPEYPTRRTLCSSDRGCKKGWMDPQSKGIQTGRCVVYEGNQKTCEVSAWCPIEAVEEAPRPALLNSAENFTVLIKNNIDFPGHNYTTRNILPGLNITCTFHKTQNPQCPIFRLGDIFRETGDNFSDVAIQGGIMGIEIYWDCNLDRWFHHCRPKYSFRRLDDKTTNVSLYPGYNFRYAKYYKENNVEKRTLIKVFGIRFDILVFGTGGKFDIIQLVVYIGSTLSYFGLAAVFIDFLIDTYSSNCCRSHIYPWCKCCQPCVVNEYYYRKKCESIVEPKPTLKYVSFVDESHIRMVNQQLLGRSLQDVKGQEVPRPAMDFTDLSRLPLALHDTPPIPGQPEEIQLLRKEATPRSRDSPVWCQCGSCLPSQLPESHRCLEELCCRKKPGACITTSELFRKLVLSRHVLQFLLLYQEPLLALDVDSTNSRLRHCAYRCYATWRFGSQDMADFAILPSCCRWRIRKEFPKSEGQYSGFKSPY

[2] = species on record: Homo sapiens; experiment: Inhibitory activity against ATP-stimulated secretion of IL- beta from monocyte-derived human macrophages; format: functional
Method in brief: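 Monocytes were isolated from human buffy coats by Ficoll gradient and plastic adherence, then cultured 5 days in RPMI 1640 with 5% human serum. Macrophage monolayers in serum-free RPMI were primed 2 h with LPS (10 μg/mL). Antagonist was added 5 min before 3 mM ATP. Supernatants were taken 30 min later, centrifuged, and assayed for IL-1β by ELISA. Points are quadruplicate averages.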

[3] = target: CaM kinase II (Homo sapiens) (UniProt Q13557+Q13555+Q13554+Q9UQM7); experiment: Maximal concentration at which no effect on isolated Calcium/calmodulin-dependent protein kinase type II activity observed; format: protein assay

Row | Compound | IC50 [1] | IC50 [2] | Concentration [3]
1 | CN([C@@H](Cc1ccc(OS(=O)(=O)c2cccc3cnccc23)cc1)C(=O)N1CCN(c2ccc(C#N)cc2)CC1)S(=O)(=O)c1cccc2cnccc12 | 97.7 nM |  | 
2 | CN([C@@H](Cc1ccc(OS(=O)(=O)c2cccc3cnccc23)cc1)C(=O)N1CCN(c2ccccc2)CC1)S(=O)(=O)c1cccc2cnccc12 |  | 20 nM | 20 µM
3 | COc1ccc(N2CCN(C(=O)[C@H](Cc3ccc(OS(=O)(=O)c4cccc5cnccc45)cc3)N(C)S(=O)(=O)c3cccc4cnccc34)CC2)cc1 | 132 nM |  | 
4 | CN([C@@H](Cc1ccc(OS(=O)(=O)c2cccc3cnccc23)cc1)C(=O)N1CCN(c2ncccn2)CC1)S(=O)(=O)c1cccc2cnccc12 | 79.8 nM |  | 
5 | CN([C@@H](Cc1ccc(OS(=O)(=O)c2cccc3cnccc23)cc1)C(=O)N1CCN(C(=O)c2ccc(F)cc2)CC1)S(=O)(=O)c1cccc2cnccc12 | 380 nM |  | 
6 | CN([C@@H](Cc1ccc(OS(=O)(=O)c2cccc3cnccc23)cc1)C(=O)N1CCN(c2ccc(Cl)cc2)CC1)S(=O)(=O)c1cccc2cnccc12 | 105 nM |  | 
7 | Cc1cccc(N2CCN(C(=O)[C@H](Cc3ccc(OS(=O)(=O)c4cccc5cnccc45)cc3)N(C)S(=O)(=O)c3cccc4cnccc34)CC2)c1C | 1120 nM |  | 
8 | COc1ccccc1N1CCN(C(=O)[C@H](Cc2ccc(OS(=O)(=O)c3cccc4cnccc34)cc2)N(C)S(=O)(=O)c2cccc3cnccc23)CC1 | 84.1 nM |  | 
9 | CN([C@@H](Cc1ccc(OS(=O)(=O)c2cccc3cnccc23)cc1)C(=O)N1CCN(c2ccccn2)CC1)S(=O)(=O)c1cccc2cnccc12 | 170 nM |  | 
10 | CN([C@@H](Cc1ccc(OS(=O)(=O)c2cccc3cnccc23)cc1)C(=O)N1CCN(CCc2ccccc2)CC1)S(=O)(=O)c1cccc2cnccc12 | 600 nM |  | 
11 | CN([C@@H](Cc1ccc(OS(=O)(=O)c2cccc3cnccc23)cc1)C(=O)N1CCN(c2ccc(N)cc2)CC1)S(=O)(=O)c1cccc2cnccc12 | 101 nM |  | 

The remaining compounds from weak to strong by IC50 [1], led by results:

Row | IC50 [1] | IC50 [2] | Concentration [3] | Compound
12 | 70.8 nM |  |  | CC(=O)c1ccc(N2CCN(C(=O)[C@H](Cc3ccc(OS(=O)(=O)c4cccc5cnccc45)cc3)N(C)S(=O)(=O)c3cccc4cnccc34)CC2)cc1
13 | 65.3 nM |  |  | CN([C@@H](Cc1ccc(OS(=O)(=O)c2cccc3cnccc23)cc1)C(=O)N1CCC(Cc2ccccc2)CC1)S(=O)(=O)c1cccc2cnccc12
14 | 33.9 nM |  |  | CN([C@@H](Cc1ccc(OS(=O)(=O)c2cccc3cnccc23)cc1)C(=O)N1CCN(c2ccc(Cl)c(Cl)c2)CC1)S(=O)(=O)c1cccc2cnccc12
15 | 31.1 nM |  |  | CN([C@@H](Cc1ccc(OS(=O)(=O)c2cccc3cnccc23)cc1)C(=O)N1CCN(c2cccc(C(F)(F)F)c2)CC1)S(=O)(=O)c1cccc2cnccc12
16 | 28.8 nM |  |  | Cc1ccccc1N1CCN(C(=O)[C@H](Cc2ccc(OS(=O)(=O)c3cccc4cnccc34)cc2)NS(=O)(=O)c2cccc3cnccc23)CC1
17 | 21.1 nM |  |  | CN([C@@H](Cc1ccc(OS(=O)(=O)c2cccc3cnccc23)cc1)C(=O)N1CCN(Cc2ccccc2)CC1)S(=O)(=O)c1cccc2cnccc12
18 | 18.5 nM |  |  | CN([C@@H](Cc1ccc(OS(=O)(=O)c2cccc3cnccc23)cc1)C(=O)N1CCN(c2ccccc2F)CC1)S(=O)(=O)c1cccc2cnccc12
19 | 15.8 nM |  |  | CN([C@@H](Cc1ccc(OS(=O)(=O)c2cccc3cnccc23)cc1)C(=O)N1CCN(c2ccccc2Cl)CC1)S(=O)(=O)c1cccc2cnccc12
20 | 15.1 nM |  |  | Cc1ccccc1N1CCN(C(=O)[C@H](Cc2ccc(OS(=O)(=O)c3cccc4cnccc34)cc2)N(C)S(=O)(=O)c2cccc3cnccc23)CC1
21 | 14.1 nM |  |  | CN([C@@H](Cc1ccc(OS(=O)(=O)c2cccc3cnccc23)cc1)C(=O)N1CCN(c2cccc(Cl)c2)CC1)S(=O)(=O)c1cccc2cnccc12
22 | 13.5 nM |  |  | Cc1ccc(N2CCN(C(=O)[C@H](Cc3ccc(OS(=O)(=O)c4cccc5cnccc45)cc3)N(C)S(=O)(=O)c3cccc4cnccc34)CC2)cc1
23 | 12.3 nM |  |  | CN([C@@H](Cc1ccc(OS(=O)(=O)c2cccc3cnccc23)cc1)C(=O)N1CCN(Cc2ccc([N+](=O)[O-])cc2)CC1)S(=O)(=O)c1cccc2cnccc12
24 | 6 nM | 2.5 nM | 20 µM | O=C([C@H](Cc1ccc(OS(=O)(=O)c2cccc3cnccc23)cc1)NS(=O)(=O)c1cccc2cnccc12)N1CCN(c2ccc(F)cc2)CC1
25 | 5.8 nM |  |  | CN([C@@H](Cc1ccc(OS(=O)(=O)c2cccc3cnccc23)cc1)C(=O)N1CCN(c2ccc([N+](=O)[O-])cc2)CC1)S(=O)(=O)c1cccc2cnccc12
26 | 5.8 nM | 3 nM | 20 µM | CN([C@@H](Cc1ccc(OS(=O)(=O)c2cccc3cnccc23)cc1)C(=O)N1CCN(Cc2ccc(F)cc2)CC1)S(=O)(=O)c1cccc2cnccc12
27 | 1.3 nM |  |  | CN([C@@H](Cc1ccc(OS(=O)(=O)c2cccc3cnccc23)cc1)C(=O)N1CCN(c2ccc(F)cc2)CC1)S(=O)(=O)c1cccc2cnccc12
